# Assay results taken from PubChem BioAssay AID743061 (The Scripps Research Institute Molecular Screening Center, 2013).
# Target: Methionine--tRNA ligase, mitochondrial (Homo sapiens) (UniProt Q96GW9)
# Test: inhibitors of human mitochondrial MetRS, late-stage follow-up, selectivity assay for T. brucei MetRS inhibitor project, biochemical, radioactivity, round 1 (AID 743061);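 note: 0% = DMSO with full reaction and 100% = DMSO wells lacking tRNA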
# Settings: recombinant human mtMetRS, [3H]Met tRNA charging, at 10 µM, stronger effect = higher value
# Method in brief: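 Material: Recombinant human mitochondrial methionyl-tRNA synthetase (MetRS) | Medium: pH 8.0 buffer, 2.5 mM ATP | Reagent: [3H]Met 240 nM plus bulk E. coli tRNA | Compound: 10 and 1 µM | Schedule: 15 min compound–enzyme preincubation, then 1 h reaction at room temperature | Measured by: Scintillation counts of TCA-precipitated charged tRNA on filters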
row,Structure (SMILES),inhibition [%]
1,COc1ccc(CCN(C(=O)c2cccc(F)c2)C2CC(=O)N(c3ccc(Br)cc3)C2=O)cc1 (centres undefined),4.36
2,O=C(CC(=O)Nc1cccc(Cl)c1)NN=Cc1ccccc1,9.82
3,O=C(NCc1nc2ccccc2[nH]1)C1=C[C@H](c2ccc(Br)cc2)C[C@H](OCc2ccc(CO)cc2)O1,17.2
4,Cc1ccc(C(=O)NCCc2nc3ccccc3[nH]2)cc1[N+](=O)[O-],7.36
5,COc1ccc(CNC(=O)CSc2nnc3c(n2)[nH]c2ccc(F)cc23)cc1,-12
6,O=C(NCc1nc2ccccc2[nH]1)C1=C[C@@H](c2csc3ccccc23)C[C@@H](OCCCCO)O1,6.67
7,O=C(NNC(=O)c1cc(-c2ccc(Cl)c(Cl)c2)nc2ccccc12)Nc1ccccc1,-11.2
8,COc1ccccc1NC(=O)Cn1cc(C(=O)C(=O)N2CCOCC2)c2ccccc21,-8.03
9,CCN(CC)C(=O)C(=O)c1cn(CC(=O)N(CC)c2ccccc2)c2ccccc12,9.56
10,Cc1cccc(NC(=O)C2CC(=O)n3c(nc4ccccc43)N2)c1 (centres undefined),6.78
11,O=C(NCc1nc2ccccc2[nH]1)C1=C[C@@H](C2CC2)C[C@@H](OCc2ccc(CO)cc2)O1,5.87
12,Clc1ccc(OCCSCc2nc3ccccc3[nH]2)cc1,-5.52
13,Cc1ccc(CNC(=O)CSc2nnc3c(n2)[nH]c2ccc(C)cc23)cc1,5.9
14,O=C(NCCc1nc2ccccc2[nH]1)c1c(F)cccc1F,0.73
15,COc1cccc(NC(=O)C2CC(=O)n3c(nc4ccccc43)N2)c1 (centres undefined),9.79
16,O=C(NCCc1nc2ccccc2[nH]1)c1ccc(Cl)c(Cl)c1,27.7
17,O=C(CSC1CC(=O)N(c2cccc(Cl)c2)C1=O)Nc1ccc(Br)cc1 (centres undefined),1.19

row,Structure (SMILES),inhibition [%]
1,O=C(C(=O)N1CCOCC1)c1cn(CC(=O)N2CCCc3ccccc32)c2ccccc12,3.68
2,O=C1[C@@H]2Cc3c([nH]c4ccccc34)C(c3cccc([N+](=O)[O-])c3)N2C(=O)CN1CCCO (some centres undefined),4.46
3,O=C(Cn1cc(C(=O)C(=O)N2CCCC2)c2ccccc21)Nc1ccccc1,-0.86
4,O=C(Cn1cc(C(=O)C(=O)N2CCOCC2)c2ccccc21)NCC1CCCO1 (centres undefined),5.42
5,O=C(NCc1nc2ccccc2[nH]1)C1=C[C@H](c2ccc(Br)cc2)C[C@H](OCCCCO)O1,-2.4
6,O=C1CC(SCc2nc3ccccc3[nH]2)C(=O)N1c1cccc(Cl)c1 (centres undefined),-0.68
7,COc1ccc2[nH]c3nc(SCC(=O)Nc4ccc5c(c4)OCO5)nnc3c2c1,24.5
8,Cc1ccc2[nH]c3nc(SCC(=O)Nc4ccc(C(F)(F)F)cc4)nnc3c2c1,4.54
9,Oc1c(Cl)cc(Cl)cc1CNc1nc2ccccc2[nH]1,31.4
10,O=C(C[C@H]1C(=O)N(Cc2ccccc2)C[C@@H]1c1ccc(Br)cc1)Nc1ccc(Br)cc1,-8.54
11,CCN(C(=O)Cn1cc(C(=O)C(=O)N2CCOCC2)c2ccccc21)c1ccccc1,-14.2
12,CC(=O)c1cn(CC(=O)Nc2cccc(C(F)(F)F)c2)c2ccccc12,-0.68
13,COCCc1nc2ccc(C(=O)NCCc3nc4ccc(OC)cc4[nH]3)cc2o1,0.45
14,CCO[C@@H]1OC(C(=O)NCc2nc3ccccc3[nH]2)=C[C@H](c2ccc(Br)cc2)[C@H]1CCCO,-6.53
15,O=C(CN1CCSC1=NCc1ccccc1)c1ccc(Cl)c(Cl)c1,-25.5
16,Cc1ccc(NC(=O)CN(C)C(=O)CCSc2ccc(F)cc2)cc1,-21.5
17,CCOC(=O)N1CCC(Nc2c(Nc3ccc(F)cc3)c(=O)c2=O)CC1,-4.56
